Test results: ChEMBL document CHEMBL1123302, “Antagonists of substance P. Further modifications of substance P antagonists obtained by replacing either positions 7, 9 or 7, 8 and 11 of SP with D-amino acid residues” (J Med Chem, 1986)

Tests used:
Format in all cases: tissue-based
[1] = molecular target: Substance-P receptor (Cavia porcellus) (UniProt P30547); test: In vitro inhibition of substance P (6-11) hexapeptide induced contractions of the guinea pig ileum at 10 uM.
Summary of the method: (§1)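 Agonist (SP or SP(6-11)-hexapeptide) dose-response curves on a 3-min cycle with 1-min contact, then washout. Dose ratio = agonist EC50 with antagonist / EC50 alone. At least two preparations per compound; ratios below 2 taken as insignificant.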

[2] = molecular target: Substance-P receptor (Cavia porcellus) (UniProt P30547); test: In vitro inhibition of substance P induced contractions of the guinea pig ileum at 5 uM.; summary of the method: as §1
[3] = molecular target: Substance-P receptor (Cavia porcellus) (UniProt P30547); test: In vitro inhibition of substance P (6-11) hexapeptide induced contractions of the guinea pig ileum at 5 uM.; summary of the method: as §1
[4] = molecular target: Substance-P receptor (Cavia porcellus) (UniProt P30547); test: In vitro inhibition of substance P induced contractions of the guinea pig ileum at 10 uM.; summary of the method: as §1

Chain of Substance-P receptor (Cavia porcellus) (P30547 whole entry): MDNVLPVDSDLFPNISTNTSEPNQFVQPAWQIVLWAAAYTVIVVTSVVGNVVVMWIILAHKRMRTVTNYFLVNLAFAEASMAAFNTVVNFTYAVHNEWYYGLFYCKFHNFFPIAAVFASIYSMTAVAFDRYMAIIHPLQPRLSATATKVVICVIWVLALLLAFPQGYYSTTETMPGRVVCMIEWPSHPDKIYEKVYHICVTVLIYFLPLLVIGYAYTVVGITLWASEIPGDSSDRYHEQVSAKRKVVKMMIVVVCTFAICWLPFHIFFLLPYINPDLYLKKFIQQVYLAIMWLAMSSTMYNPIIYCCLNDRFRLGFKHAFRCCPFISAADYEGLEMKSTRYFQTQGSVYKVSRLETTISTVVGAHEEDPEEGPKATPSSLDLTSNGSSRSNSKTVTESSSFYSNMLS

Activity [1] [dose ratio]	Activity [2] [dose ratio]	Activity [3] [dose ratio]	Activity [4] [dose ratio]	Structure (SMILES)
225	5.8	69	18.2	COC(=O)[C@@H](CCSC)NC(=O)[C@H](CC(C)C)SCCNC(=O)[C@H](Cc1ccccc1)NC(=O)[C@@H](Cc1ccccc1)NC(=O)[C@H](CCCN=C(N)N)NC(=O)[C@H](CC(N)=O)NC(=O)OCc1ccccc1
19	< 2	3.1	< 2	COC(=O)C(CCSC)NC(=O)[C@@H](CC(C)C)SCCNC(=O)[C@@H](Cc1ccccc1)NC(=O)[C@H](Cc1ccccc1)NC(=O)[C@H](CCC(N)=O)NC(=O)[C@H](CCC(N)=O)NC(=O)[C@H]1CCCN1C(=O)[C@H](CCCCN)NC(=O)[C@H]1CCCN1C(=O)[C@@H](N)CCCN=C(N)N (stereo in doubt)
< 2	< 2	< 2	< 2	COC(=O)[C@@H](CCSC)NC(=O)[C@H](CC(C)C)N(C)C(=O)CN(C)C(=O)[C@H](Cc1ccccc1)NC(=O)[C@@H](Cc1ccccc1)NC(=O)[C@H](CCC(N)=O)NC(=O)[C@H](CCC(N)=O)NC(=O)C1CCCN1C(=O)OC(C)(C)C (stereo in doubt)
2.5	< 2	< 2	< 2	COC(=O)[C@@H](CCSC)NC(=O)[C@H](CC(C)C)N(C)C(=O)CN(C)C(=O)[C@H](Cc1ccccc1)NC(=O)[C@@H](Cc1ccccc1)NC(=O)[C@H](CCC(N)=O)NC(=O)[C@H](CCC(N)=O)NC(=O)C1CCCN1C(=O)[C@H](CCCCN)NC(=O)C1CCCN1C(=O)[C@@H](N)CCCN=C(N)N (stereo in doubt)
68	18.5	54.5	20	COC(=O)[C@@H](CCSC)NC(=O)[C@H](CC(C)C)SCCNC(=O)[C@H](Cc1ccccc1)NC(=O)[C@@H](Cc1ccccc1)NC(=O)[C@H](CCCN=C(N)N)NC(=O)[C@H](CC(N)=O)NC(=O)C1CCCN1C(=O)[C@H](CCCCNC(=O)OCc1ccccc1)NC(=O)C1CCCN1C(=O)[C@H](CCCN=C(N)N)NC(=O)OCc1ccccc1 (stereo in doubt)

Further lines, the compound ahead of its results:

Structure (SMILES)	Activity [1] [dose ratio]	Activity [2] [dose ratio]	Activity [3] [dose ratio]	Activity [4] [dose ratio]
COC(=O)[C@@H](CCSC)NC(=O)[C@@H](CC(C)C)NC(=O)CNC(=O)[C@@H](Cc1c[nH]c2ccccc12)NC(=O)[C@@H](Cc1c[nH]c2ccccc12)NC(=O)[C@H](CCC(N)=O)NC(=O)[C@H](CCC(N)=O)NC(=O)[C@@H]1CCCN1C(=O)[C@H](CCCCNC(=O)OCc1ccccc1)NC(=O)[C@@H]1CCCN1C(=O)[C@H](CCCN=C(N)N)NC(=O)OCc1ccccc1	37	15	34	17.2
COC(=O)C(CCSC)NC(=O)[C@H](CC(C)C)SCCNC(=O)[C@@H](Cc1ccccc1)NC(=O)[C@@H](Cc1ccccc1)NC(=O)[C@H](CCC(N)=O)NC(=O)[C@H](CCC(N)=O)NC(=O)[C@H]1CCCN1C(=O)[C@H](CCCCN)NC(=O)[C@H]1CCCN1C(=O)[C@@H](N)CCCN=C(N)N (stereo in doubt)	3.4	2.7	2.5	3.6
COC(=O)[C@H](CCSC)NC(=O)[C@H](CC(C)C)NC(=O)[C@@H](Cc1c[nH]c2ccccc12)NC(=O)[C@H](Cc1ccccc1)NC(=O)[C@@H](Cc1ccccc1)NC(=O)[C@H](CCCN=C(N)N)NC(=O)[C@H](CC(N)=O)NC(=O)C1CCCN1C(=O)[C@H](CCCCN)NC(=O)C1CCCN1C(=O)[C@@H](N)CCCN=C(N)N (stereo in doubt)	4	2.2	2.2	6
CSCC[C@H](NC(=O)[C@H](CC(C)C)NC(=O)[C@@H](Cc1c[nH]c2ccccc12)NC(=O)[C@H](Cc1ccccc1)NC(=O)[C@@H](Cc1ccccc1)NC(=O)[C@H](CCCN=C(N)N)NC(=O)[C@H](CC(N)=O)NC(=O)C1CCCN1C(=O)[C@H](CCCCN)NC(=O)C1CCCN1C(=O)[C@@H](N)CCCN=C(N)N)C(=O)O (stereo in doubt)	< 2	< 2	< 2	< 2
